SENP8 block-1 – SENP8 protease inhibition | purified SENP8, Z-RLRGG-aminoluciferin cleavage, luminescence | hit rate 1.2% among 330,000 | AID 2540 | inhibition, % at 10 µM | Q96LD8; in the data active means inhibition above about 50%
Target sequence (Q96LD8 whole entry, looked up): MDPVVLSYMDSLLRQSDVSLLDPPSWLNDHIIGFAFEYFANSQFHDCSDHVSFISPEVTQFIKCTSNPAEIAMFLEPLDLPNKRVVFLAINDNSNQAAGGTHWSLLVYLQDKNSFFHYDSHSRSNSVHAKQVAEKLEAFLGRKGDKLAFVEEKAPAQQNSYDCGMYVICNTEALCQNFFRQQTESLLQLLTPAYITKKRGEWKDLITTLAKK
SENP6 inh – inhibitors of human SENP6 protease; Recombinant SENP6 catalytic domain, aminoluciferin luminescence; AID 2599; inhibition, % at 10 µM; hit rate 1.8% among 330,000; Q9GZR1;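 active means inhibition above about 50% at the single tested dose, limit read from the data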;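 further: plate controls were DMSO wells with enzyme for no effect and DMSO wells lacking enzyme for full effect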
SENP7 inh – inhibitors of human SENP7 protease | recombinant SENP7, Z-RLRGG-aminoluciferin luminescence, 40 min | hit rate 1.5% among 330,000 | inhibition, % at 5 µM;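 active means inhibition above about 50% at the single test dose, limit read from the data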;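 further: plate controls were DMSO with enzyme for no effect and no enzyme buffer wells for full effect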
Platelet DG rel – modulates dense granule release in human platelets; human platelet-rich plasma, SFLLRN dense granule ATP release, luminescence; inhibition, %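 (compounds screened at 7.5 µM in platelet-rich plasma)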; hit rate 0.22% among 300,000;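 active means mean replicate score, as percent of positive control, at or above 50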
SENP8 block-2 – inhibitors of human SENP8 protease | Q96LD8 | AID 602440 | inhibition, % at 20 µM | recombinant SENP8, Nedd8 substrate fluorescence | hit rate 0.64% among 360,000; in the data active means inhibition mostly above about 40%, no sharp cut-off; inactive means mostly below about 27%
SENP1 inh – SENP1 (human) catalytic domain inhibition; Q9P0U3; recombinant SENP1 catalytic domain, CyPet-SUMO1-YPet FRET cleavage; inhibition, % at 10 µM; hit rate 0.21% among 360,000; AID 624204;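 active means inhibition at least 30% at 10 µM, raw YFP signal under a set limit, fluorescence ratio 0.5 to 1.5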;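 further: 0% = enzyme with DMSO and 100% = no enzyme wells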
Target sequence (Q9P0U3 419-644 limits assumed): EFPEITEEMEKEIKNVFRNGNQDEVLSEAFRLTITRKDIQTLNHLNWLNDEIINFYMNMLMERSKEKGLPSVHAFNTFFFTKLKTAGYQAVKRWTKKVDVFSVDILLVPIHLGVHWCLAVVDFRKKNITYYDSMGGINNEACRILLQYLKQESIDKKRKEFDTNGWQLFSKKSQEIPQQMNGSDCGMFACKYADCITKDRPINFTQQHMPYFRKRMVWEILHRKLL
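Material – human SENP1 catalytic domain · Input – SENP1 enzyme, 20 pM final · Compound dosing – single concentration of 10 µM compound, 0.5% DMSO final · Timing – enzyme reaction for 50 min at room temperature, dark · Measured by – FRET fluorescence in CFP and YFP emission channels · Control set – no-enzyme wells low, DMSO-plus-enzyme wells high control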
SENP8 conf – human SENP8 inhibition, confirmed; shares compounds with SENP7 inh; Recombinant SENP8, Z-RLRGG-aminoluciferin luminescence, 60 min; inhibition, % at 12.5 µM; hit rate 40% among 6,200;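 active means mean inhibition across replicates above about 50%, limit read from the data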
SENP6 conf – human SENP6 inhibition, confirmed. shares compounds with SENP7 inh. recombinant SENP6, Z-RLRGG-aminoluciferin luminescence. inhibition, % at 12.5 µM. hit rate 58% among 6,200
SENP7 conf – confirmation of human SENP7 protease inhibitors | recombinant SENP7, Z-RLRGG-aminoluciferin luminescence, 40 min | hit rate 69% among 6,200 | inhibition, % at 12.5 µM | shares compounds with SENP7 inh
Casp3 select – selectivity test for SENP inhibitors: human caspase-3 inhibition; shares compounds with SENP7 inh; purified caspase-3, Z-DEVD-aminoluciferin luminescence, 60 min; inhibition, % at 12.5 µM; hit rate 60% among 6,200; AID 488918;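 active means mean inhibition above about 50%, limit read from the data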;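 further: plate controls were enzyme with DMSO for no effect and wells without caspase-3 for full effect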
Target sequence (P42574 28-227 limits assumed): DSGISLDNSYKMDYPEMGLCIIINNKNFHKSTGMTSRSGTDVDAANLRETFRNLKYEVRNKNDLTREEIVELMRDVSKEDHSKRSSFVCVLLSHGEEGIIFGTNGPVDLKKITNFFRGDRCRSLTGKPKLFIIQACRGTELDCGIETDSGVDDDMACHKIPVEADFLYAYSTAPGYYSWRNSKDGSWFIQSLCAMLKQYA
SENP luc ctr – interferes with luciferase luminescence in SENP counter-screen; AID 488919; Pre-incubated SENP8/Z-RLRGG-aminoluciferin, luciferase luminescence interference; shares compounds with SENP7 inh; inhibition, % at 12.5 µM; hit rate 39% among 6,200;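 active means mean inhibition above about 50% when retested at one dose, limit read from the data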;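 further: plate controls were DMSO wells with completed reaction for no effect and substrate without enzyme for full effect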
* marks the source's active call; other numbers are inactive results. Only some compounds are listed: those with a hit (about 2.6% of all), similar ones and a draw of the others.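 How the source made its calls, unless noted: active means mean inhibition above about 50% in the one-dose retest (limit read from the data); inactive means the rest.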

How did COc1ccc(N=Nc2cc(C)ccc2O)cc1 do in these assays?
SENP8 block-1: 95.7*; SENP6 inh: 8.8; SENP7 inh: 98.7*; Platelet DG rel: 13.8; SENP8 block-2: -10.6; SENP1 inh: 3.9; SENP8 conf: 84.5*; SENP6 conf: 97.4*; SENP7 conf: 102.1*; Casp3 select: 91.9*; SENP luc ctr: 92.4*

Results for O=C1/C(=C\c2cccc([N+](=O)[O-])c2O)SC(=S)N1Cc1ccccc1 ?
Platelet DG rel: 13.1; SENP8 block-2: 25.4; SENP1 inh: 5.7

Results for Cc1oc(=O)c(NC(=O)c2ccccc2)cc1C(N)=O ?
SENP8 block-1: 1.4; SENP6 inh: -23.2; SENP7 inh: -5.0; Platelet DG rel: 4.3; SENP8 block-2: 19.0; SENP1 inh: 0.6

Results for O=c1c2cc(Br)ccc2nc(-c2ccccc2)n1O ?
SENP8 block-1: 48.5; SENP6 inh: 62.5*; SENP7 inh: -2.7; Platelet DG rel: 5.1; SENP8 block-2: -2.9; SENP1 inh: 2.1; SENP8 conf: 64.8*; SENP6 conf: 60.9*; SENP7 conf: 84.5*; Casp3 select: 60.8*; SENP luc ctr: 72.2*

Results for COc1ccc(OCc2cc(C(=O)NCC(C)Oc3cccnc3)no2)c(Cl)c1 (stereo unspecified) ?
SENP8 block-1: 1.8; SENP6 inh: -6.4; SENP7 inh: -5.3; Platelet DG rel: -7.8; SENP8 block-2: -6.3; SENP1 inh: 1.6

What do the screens show for `CCOC(=O)C1(C)CCN1C(=O)c1ccccc1C(F)(F)F` (stereo unspecified)?
SENP8 block-2: 10.9; SENP1 inh: 0.0

Results for O=C(Nc1ccc(F)cc1)Nc1ccc(N2CCOCC2)c2nonc12 ?
SENP8 block-1: 3.8; SENP6 inh: 17.4; SENP7 inh: 57.3*; Platelet DG rel: 8.1; SENP8 block-2: 28.5; SENP1 inh: 1.6; SENP8 conf: 3.5; SENP6 conf: 12.0; SENP7 conf: 43.5; Casp3 select: 43.6; SENP luc ctr: 16.7

Results for COc1ccc(OC)c(NC(=O)c2cnn(-c3ccccc3)c2C)c1 ?
SENP8 block-1: 1.6; SENP6 inh: -3.1; SENP7 inh: 5.5; Platelet DG rel: -0.6; SENP8 block-2: 5.5; SENP1 inh: 2.1

How did Cc1occc1C(=O)N1CCCC(N2CCN(c3ccccc3F)CC2)C1 (stereo unspecified) do in these assays?
SENP8 block-1: -7.0; SENP6 inh: -15.0; SENP7 inh: 13.8; Platelet DG rel: -5.2; SENP8 block-2: -0.2; SENP1 inh: -3.1

What do the screens show for `COc1ccc(C(=O)Nc2ccc(C3(C#N)CCCC3)cc2)cc1`?
SENP8 block-1: -12.0; SENP6 inh: -19.7; SENP7 inh: -7.1; Platelet DG rel: 4.5; SENP8 block-2: 4.0; SENP1 inh: -0.9

What do the screens show for `O=C(NC1CCCCC1)N1CCN(Cc2nc3ccccc3c(=O)[nH]2)CC1`?
SENP8 block-1: -4.2; SENP6 inh: 59.7*; SENP7 inh: -11.0; Platelet DG rel: 8.7; SENP8 block-2: 30.8; SENP1 inh: 1.7; SENP8 conf: -5.0; SENP6 conf: -4.9; SENP7 conf: -6.1; Casp3 select: -4.0; SENP luc ctr: -4.3

What do the screens show for `CNS(=O)(=O)c1cccc(C(=O)Nc2cccc(Cl)c2)c1`?
SENP8 block-1: -10.2; SENP6 inh: 26.2; SENP7 inh: 16.8; SENP8 block-2: 19.0; SENP1 inh: -1.4

Results for Cc1n[nH]c(=O)nc1N/N=C/c1ccc(O)c([N+](=O)[O-])c1 ?
SENP8 block-1: 36.3; SENP6 inh: 65.0*; SENP7 inh: 64.8*; Platelet DG rel: 17.9; SENP8 block-2: 55.3*; SENP1 inh: 2.1; SENP8 conf: 50.2*; SENP6 conf: 38.6; SENP7 conf: 81.9*; Casp3 select: 77.4*; SENP luc ctr: 8.0

Results for O=c1cc(-c2ccc3c(c2)OCO3)oc2ccccc12 ?
SENP8 block-1: -4.1; SENP6 inh: -9.0; SENP7 inh: 76.7*; Platelet DG rel: 0.3; SENP8 block-2: -334.1; SENP1 inh: -0.9; SENP8 conf: -3.4; SENP6 conf: -1.7; SENP7 conf: 32.0; Casp3 select: 8.3; SENP luc ctr: -3.8

What do the screens show for `CN(C)c1cc[n+](CC(=O)Nc2ccc(Oc3ccccc3)cc2)cc1`?
SENP8 block-1: -11.0; SENP6 inh: -27.3; SENP7 inh: -2.3; Platelet DG rel: 0.5; SENP8 block-2: 12.7; SENP1 inh: 1.6

How did O=C(Nc1ccc2c(c1)OCO2)c1cc(C2CCCCN2C(=O)CCCc2ccccc2)on1 (stereo unspecified) do in these assays?
SENP8 block-2: 12.5; SENP1 inh: -0.5

Results for c1csc(-c2nc(N3CCCCC3)no2)c1 ?
SENP8 block-1: 53.5*; SENP6 inh: 65.8*; SENP7 inh: 61.0*; Platelet DG rel: 10.4; SENP8 block-2: -289.3; SENP1 inh: 0.1; SENP8 conf: -18.0; SENP6 conf: 42.7; SENP7 conf: 83.8*; Casp3 select: 51.5*; SENP luc ctr: 4.0

How did Cn1cccc1/C=C1\SC(=Nc2ccc(O)cc2)NC1=O do in these assays?
SENP8 block-1: -10.6; SENP6 inh: -0.1; SENP7 inh: 4.1; Platelet DG rel: 2.7; SENP8 block-2: 13.5; SENP1 inh: -41.4

How did Cc1ccc(/C=C/C(=O)c2ccc(C)cc2)cc1 do in these assays?
SENP8 block-1: -1.7; SENP6 inh: 52.1*; SENP7 inh: -11.6; Platelet DG rel: -1.2; SENP8 block-2: 11.6; SENP1 inh: 2.6; SENP8 conf: 1.6; SENP6 conf: -8.7; SENP7 conf: -22.9; Casp3 select: -7.3; SENP luc ctr: 4.4

Results for O=C(Nc1cc(Cl)cc(Cl)c1)c1cccc(OC(F)F)c1 ?
SENP8 block-1: -0.6; SENP6 inh: 53.8*; SENP7 inh: 13.6; Platelet DG rel: 10.0; SENP8 block-2: 24.1; SENP1 inh: -0.1; SENP8 conf: 41.5; SENP6 conf: 32.7; SENP7 conf: 68.8*; Casp3 select: 7.9; SENP luc ctr: 9.6
